In ChEMBL document CHEMBL1158993, “Inhibition of tumor-promoter-enhanced 3H-choline incorporation into cellular phospholipids by phloroglucinol derivatives from Mallotus japonicus” (1991):
≈ marks a conversion by molar mass, not a printed value. Calls of active or inactive are those of the source. The calls are words filed in the database; no cut-off is given here.

Experiments:
[1] = Antitumor promotor activity against mouse C3H10T1/2 cells assessed as inhibition of TPA-enhanced [3H]choline chloride incorporation in to phospholipids at 10 ug/ml after 1 hr; format: functional; conditions: C3H 10T1/2
[2] = Antitumor promotor activity against mouse C3H10T1/2 cells assessed as inhibition of TPA-enhanced [3H]choline chloride incorporation in to phospholipids at 2 ug/ml after 1 hr; format: functional; conditions: C3H 10T1/2
[3] = Antitumor promotor activity against mouse C3H10T1/2 cells assessed as inhibition of TPA-enhanced [3H]choline chloride incorporation in to phospholipids at 50 ug/ml after 1 hr; format: functional; conditions: C3H 10T1/2
KB = assay: Cytotoxicity against human KB cells; format: functional
HEp-2 = assay: Cytotoxicity against human Hep2 cells; format: functional, cell-based
[4] = Antitumor promotor activity against mouse C3H10T1/2 cells assessed as inhibition of TPA-enhanced [3H]choline chloride incorporation in to phospholipids after 1 hr; format: functional; conditions: C3H 10T1/2, read-out: ID50 (the source's name)
In short: (§1)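 Mouse C3H10T1/2 fibroblasts were exposed to test agent for 1 h. Then [methyl-3H]choline chloride (9.25 kBq/culture) was added together with TPA (50 nM), and incubation continued for 4 h. Radioactivity in the phospholipid fraction was measured, and inhibition of the TPA-enhanced incorporation was expressed as %. Test concentrations were 50, 10, 2 or 1.5 µg/ml. Values are means of duplicate experiments.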

C3H 10T1/2 = assay: Antitumor promotor activity against mouse C3H10T1/2 cells assessed as inhibition of TPA-enhanced [3H]choline chloride incorporation in to phospholipids at 1.5 ug/ml after 1 hr; format: functional, cell-based; in short: as §1
PC-13 = assay: Cytotoxicity against human PC13 cells; format: functional, cell-based
P388 = assay: Cytotoxicity against mouse P388 cells; format: functional, cell-based
B16 = assay: Cytotoxicity against mouse B16 cells; format: functional, cell-based
L5178Y = assay: Cytotoxicity against mouse L5178Y cells; format: functional, cell-based

Row | Compound | inhibition at 10 µg/mL [1] | inhibition at 2 µg/mL [2] | inhibition at 50 µg/mL [3] | Activity (KB) | Activity (HEp-2) | IC50 [4] | Activity (C3H 10T1/2) | Activity (PC-13) | Activity (P388) | Activity (B16) | Activity (L5178Y) | EC50 (KB; read-out: ED50 (the source's name))
1 | COc1c(C)c(O)c(C(C)=O)c(O)c1Cc1c(O)c(C(C)=O)c(O)c2c1OC(C)(C)C(O)C2 (stereo unspecified) [ISOMALLOTOCHROMANOL] | 95.5% | 0% | 100% |  |  |  |  |  |  |  |  | 
2 | COc1c(C)c(O)c(C(C)=O)c(O)c1Cc1c(O)c(C(C)=O)c(O)c2c1OC(C)(C)C=C2 [ISOMALLOTOCHROMENE] | 100% | 97.9% | 100% | Active |  |  |  |  |  |  |  | 
3 | COc1c(C)c(O)c(C(C)=O)c(O)c1Cc1c(O)c2c(c(C(C)=O)c1O)OC(C)(C)C(O)C2 (stereo unspecified) [MALLOTOCHROMANOL] | 29.2% | 2.9% | 100% |  |  |  |  |  |  |  |  | 
4 | COc1c(C)c(O)c(C(C)=O)c(O)c1Cc1c(O)c2c(c(C(C)=O)c1O)OC(C)(C)CC2 [MALLOTOCHROMAN] | 68.7% | 9.3% | 74.3% |  |  |  |  |  |  |  |  | 
5 | COc1c(C)c(O)c(C(C)=O)c(O)c1Cc1c(O)c2c(c(C(C)=O)c1O)OC(C)(C)C=C2 [MALLOTOCHROMENE] | 66.7% |  | 100% | Active |  |  |  |  |  |  |  | 
6 | COc1c(C)c(O)c(C(C)=O)c(O)c1Cc1c(O)c(CC=C(C)C)c(O)c(C(C)=O)c1O [MALLOTOJAPONIN] | 100% | 85.8% | 100% |  | Active | 1 µg/mL | Active | Active | Active | Active | Active | 0.58 µg/mL (≈ 1.3 µM)
7 | C=C(C)C(O)Cc1c(O)c(Cc2c(O)c(C(C)=O)c(O)c(C)c2OC)c(O)c(C(=O)CCC)c1O (stereo unspecified) [MALLOTOLERIN] | 100% | 78.8% | 100% | Active |  |  |  |  |  |  |  | 
